Experimental data published in ChEMBL document CHEMBL1133793, “Polyamines with N-(3-phenylpropyl) substituents are effective competitive inhibitors of trypanothione reductase and trypanocidal agents” (Bioorg Med Chem Lett, 2001).

Columns and labels:
Trypanosoma brucei [1] = test: Tested in vitro for trypanocidal activity against KETRI 243-As-10-3 a pentamidine and melarsoprol resistant clone of Trypanosoma brucei. rhodesiense KETRI 243; assay type: functional, organism-based
In short: (§1)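 Bloodstream-form trypanosomes were grown in vitro in culture medium containing fetal bovine serum, which the paper notes contains polyamine oxidase. IC50 values in µM.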

Trypanosoma brucei [2] = test: Tested in vitro for trypanocidal activity against KETRI 243 an uncloned clinical isolate of Trypanosoma brucei. rhodesiense; assay type: functional, organism-based; in short: as §1
Trypanothione reductase = Trypanothione reductase (Trypanosoma cruzi, UniProt P28593); test: Tested for binding affinity against trypanothione reductase from Trypanosoma cruzi
Sequence of Trypanothione reductase (P28593 whole entry): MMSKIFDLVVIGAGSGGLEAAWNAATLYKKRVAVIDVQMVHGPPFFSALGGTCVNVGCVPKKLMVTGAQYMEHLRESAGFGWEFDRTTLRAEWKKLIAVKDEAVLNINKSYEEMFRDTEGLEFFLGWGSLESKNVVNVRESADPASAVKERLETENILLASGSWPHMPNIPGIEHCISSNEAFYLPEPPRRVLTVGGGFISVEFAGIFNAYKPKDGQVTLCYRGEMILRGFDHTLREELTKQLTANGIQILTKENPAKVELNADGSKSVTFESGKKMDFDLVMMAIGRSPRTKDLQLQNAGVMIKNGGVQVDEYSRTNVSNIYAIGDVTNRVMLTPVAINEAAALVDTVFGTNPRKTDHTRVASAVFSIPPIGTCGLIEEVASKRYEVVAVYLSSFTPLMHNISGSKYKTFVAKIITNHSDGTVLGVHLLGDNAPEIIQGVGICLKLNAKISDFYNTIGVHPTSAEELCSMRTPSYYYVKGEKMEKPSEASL
In short: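 Recombinant T. cruzi TR purified from glutathione reductase-deficient E. coli SG5 strain. Activity read as NADPH oxidation at 340 nm, 23 °C, in HEPES 100 mM pH 7.25 with EDTA 1 mM, NADPH 0.18 mM and TR 2.2 µg/mL. Velocities taken at five trypanothione levels (15-75 µM) and five inhibitor levels. Km(obs) fitted by Michaelis–Menten; Ki from weighted regression of Km(obs) against [I].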

Trypanosoma brucei [3] = test: Tested in vitro for trypanocidal activity against KETRI 269 an uncloned clinical isolate of Trypanosoma brucei. rhodesiense; assay type: functional, organism-based; in short: as §1
Trypanosoma brucei [4] = test: Tested in vitro for trypanocidal activity against a drug sensitive strain of Trypanosoma brucei Lab 110 EATRO; assay type: functional, organism-based; in short: as §1

## c1ccc(CCCN(CCCCN(CCCc2ccccc2)CCCN(CCCc2ccccc2)CCCc2ccccc2)CCCN(CCCc2ccccc2)CCCc2ccccc2)cc1
Trypanosoma brucei [1]
  IC50: 24000 nM
Trypanosoma brucei [2]
  IC50: 35000 nM
Trypanothione reductase
  Ki: 10300 nM
Trypanosoma brucei [3]
  IC50: 30500 nM
Trypanosoma brucei [4]
  IC50: 22000 nM

## NCCCN(CCCCN(CCCN)CCCc1ccccc1)CCCc1ccccc1
Trypanosoma brucei [1]
  IC50: 660 nM
Trypanosoma brucei [2]
  IC50: 790 nM
Trypanosoma brucei [3]
  IC50: 580 nM
Trypanosoma brucei [4]
  IC50: 660 nM

## c1ccc(CCCNCCCCN(CCCNCCCc2ccccc2)CCCc2ccccc2)cc1
Trypanosoma brucei [1]
  IC50: 460 nM
Trypanosoma brucei [2]
  IC50: 360 nM
Trypanothione reductase
  Ki: 3500 nM
Trypanosoma brucei [3]
  IC50: 540 nM
Trypanosoma brucei [4]
  IC50: 220 nM

## c1ccc(CCCNCCCNCCCCNCCCN(CCCc2ccccc2)CCCc2ccccc2)cc1
Trypanosoma brucei [1]
  IC50: 530 nM
Trypanosoma brucei [2]
  IC50: 160 nM
Trypanothione reductase
  Ki: 3620 nM
Trypanosoma brucei [3]
  IC50: 270 nM
Trypanosoma brucei [4]
  IC50: 400 nM

## c1ccc(CCCNCCCN(CCCCN(CCCc2ccccc2)CCCN(CCCc2ccccc2)CCCc2ccccc2)CCCc2ccccc2)cc1
Trypanosoma brucei [1]
  IC50: 5500 nM
Trypanosoma brucei [2]
  IC50: 3350 nM
Trypanothione reductase
  Ki: 151 nM
Trypanosoma brucei [3]
  IC50: 2200 nM
Trypanosoma brucei [4]
  IC50: 3050 nM

## NCCCN(CCCCN(CCCNCCCc1ccccc1)CCCc1ccccc1)CCCc1ccccc1
Trypanosoma brucei [1]
  IC50: 160 nM
Trypanosoma brucei [2]
  IC50: 160 nM
Trypanothione reductase
  Ki: 1380 nM
Trypanosoma brucei [3]
  IC50: 160 nM
Trypanosoma brucei [4]
  IC50: 270 nM

## NCCCCN(CCCNCCCc1ccccc1)CCCc1ccccc1.NCCCN(CCCCNCCCc1ccccc1)CCCc1ccccc1
Trypanosoma brucei [1]
  IC50: 570 nM
Trypanosoma brucei [2]
  IC50: 530 nM
Trypanothione reductase
  Ki: 4670 nM
Trypanosoma brucei [3]
  IC50: 380 nM
Trypanosoma brucei [4]
  IC50: 310 nM

## NCCCNCCCCNCCCNCCCc1ccccc1
Trypanothione reductase
  Ki: 37600 nM

## NCCCCN(CCCN)CCCc1ccccc1
Trypanothione reductase
  Ki: 14100 nM

## c1ccc(CCCNCCCNCCCCNCCCNCCCc2ccccc2)cc1
Trypanosoma brucei [1]
  IC50: 2200 nM
Trypanosoma brucei [2]
  IC50: 1500 nM
Trypanothione reductase
  Ki: 12300 nM
Trypanosoma brucei [3]
  IC50: 1800 nM
Trypanosoma brucei [4]
  IC50: 810 nM

## c1ccc(CCCNCCCN(CCCCN(CCCNCCCc2ccccc2)CCCc2ccccc2)CCCc2ccccc2)cc1
Trypanosoma brucei [1]
  IC50: 150 nM
Trypanosoma brucei [2]
  IC50: 140 nM
Trypanothione reductase
  Ki: 614 nM
Trypanosoma brucei [3]
  IC50: 160 nM
Trypanosoma brucei [4]
  IC50: 120 nM
